Reference: PubChem BioAssay AID623912 (Johns Hopkins Ion Channel Center, 2012)
pIC50: −log10 of the molar value. Activity calls are given as the source filed them.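 How the source made its calls: active means peak KCNK3 inhibition above a set limit at some dose, plus a fitted dose-response curve; inactive means no KCNK3 inhibition, or no dose-response curve.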

Biological target: Potassium channel subfamily K member 3 (Rattus norvegicus) (UniProt O54912)
Assay: KCNK3 off-target potassium flux block – cell-based, FluxOR thallium flux, CRC set 2, selectivity assay for KCNK9 inhibitor project, SAR follow-up (AID 623912)
Conditions: KCNK3-expressing cells, FluxOR thallium flux fluorescence; for flux ratio, lower = inhibition: at 3 µM (top of the series)
Summary of the method: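 Assay system: tetracycline-induced CHO cells expressing rat KCNK3 potassium channel. Probe or stimulus: Tl+/K+ sulfate stimulus buffer (5x stock). Dosing: concentration series of compound. Incubation: dye 90 min, compound 20 min, both room temperature. Measured by: FluxOR Tl+ flux fluorescence. Evaluation: IC50 from normalized flux signal. Replicates: duplicate or more.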

Sequence of Potassium channel subfamily K member 3 (Rattus norvegicus) (O54912 whole entry, looked up): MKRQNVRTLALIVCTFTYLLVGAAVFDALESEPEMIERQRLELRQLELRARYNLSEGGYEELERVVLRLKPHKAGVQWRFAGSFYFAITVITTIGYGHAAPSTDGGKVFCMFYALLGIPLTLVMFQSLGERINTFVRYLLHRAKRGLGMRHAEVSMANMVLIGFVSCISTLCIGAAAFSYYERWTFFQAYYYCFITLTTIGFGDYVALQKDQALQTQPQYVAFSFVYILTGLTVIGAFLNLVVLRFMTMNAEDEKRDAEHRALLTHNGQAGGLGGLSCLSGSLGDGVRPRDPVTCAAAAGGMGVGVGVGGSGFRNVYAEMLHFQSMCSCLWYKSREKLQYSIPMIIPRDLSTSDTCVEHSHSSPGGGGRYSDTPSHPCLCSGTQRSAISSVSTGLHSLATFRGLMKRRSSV

Compound | pIC50 | flux ratio, lower = inhibition
Cc1cccc(NC(=O)c2ccccc2NC(=O)c2ccccc2)c1 | 5.86 | 
CC(C1CC2CCC1C2)n1cnnc1-c1ccco1 (configuration not stated) | 7.74 | 
CC(C1CC2CCC1C2)n1c(-c2cccc(F)c2)n[nH]c1=S (configuration not stated) | 7.09 | 
COc1cccc(Cc2n[nH]c(=S)n2C(C)C2CC3CCC2C3)c1 (configuration not stated) |  | inactive
O=C(Nc1cccc(NC(=O)c2ccc(F)cc2)c1)c1ccccc1 | 6.51 | 
CCOc1ccccc1NC(=O)c1cccc(NC(=O)c2ccccc2)c1 | 6.92 | 
COc1cccc(OC)c1C(=O)Nc1cccc(NC(=O)c2cccc(C)c2)c1 | 6.83 | 
CC(C1CC2CCC1C2)n1c(SC(F)F)nnc1-c1ccco1 (configuration not stated) |  | inactive
CCOc1ccccc1NC(=O)c1cccc(NC(=O)C2CCCO2)c1 (configuration not stated) | 6.89 | 
COc1ccc(-c2n[nH]c(=S)n2C(C)C2CC3CCC2C3)cc1 (configuration not stated) |  | inactive
Cc1cccc(C(=O)Nc2cccc(NC(=O)c3ccccc3OC(F)(F)F)c2)c1 | 7.55 | 
COc1ccccc1NC(=O)c1cccc(NC(=O)C2CCCC2)c1 | 6.62 | 
Cc1ccc(-c2n[nH]c(=S)n2C(C)C2CC3CCC2C3)cc1 (configuration not stated) | 6.11 | 
CCOc1ccccc1NC(=O)c1cccc(NC(=O)c2ccccc2OC(F)(F)F)c1 | 6.94 | 
CCOc1ccccc1C(=O)Nc1cccc(NC(=O)c2ccccc2OC)c1 | 8.70 | 
CC(C1CC2CCC1C2)n1c(-c2cccnc2)n[nH]c1=S (configuration not stated) | 5.99 | 
COc1ccccc1NC(=O)c1cccc(NC(=O)C2CCCCC2)c1 | 7.07 | 
CCOc1ccccc1C(=O)Nc1cccc(NC(=O)C2CCCC2)c1 | 6.97 | 
COc1cccc(C(=O)Nc2cccc(NC(=O)c3cccc(C)c3)c2)c1 | 7.51 | 
CCOc1ccccc1NC(=O)c1cccc(NC(=O)c2cccc(C)c2)c1 | 7.77 | 
Cc1cccc(C(=O)Nc2cccc(NC(=O)c3ccccc3)c2)c1 | 7.02 | 
CC(C1CC2CCC1C2)n1c(-c2cccc(Cl)c2)n[nH]c1=S (configuration not stated) | 7.70 | 
CCOc1ccccc1NC(=O)c1cccc(NC(=O)c2ccc(Cl)cc2)c1 | 6.86 | 

Compound | pIC50 | flux ratio, lower = inhibition
CCOc1ccccc1NC(=O)c1cccc(NC(=O)c2ccccc2OC)c1 | 8.19 | 
O=C(Nc1ccccc1Cl)c1cccc(NC(=O)C2CCCC2)c1 | 6.70 | 
O=C(Nc1cccc(NC(=O)c2ccc(C(F)(F)F)cc2)c1)c1ccccc1 |  | inactive
CCOc1ccccc1NC(=O)c1cccc(C(=O)NC2CCCC2)c1 | 6.47 | 
COc1cccc(-c2nnc(S(C)(=O)=O)n2C(C)C2CC3CCC2C3)c1 (configuration not stated) | 6.97 | 
Cc1cccc(C(=O)Nc2cccc(NC(=O)c3ccccc3C(C)C)c2)c1 | 6.48 | 
O=C(Nc1cccc(NC(=O)c2cccc(Cl)c2)c1)c1ccccc1 | 6.92 | 
COc1ccccc1NC(=O)c1cccc(NC(=O)CC2CCCC2)c1 | 7.07 | 
COc1ccccc1NC(=O)c1cccc(NC(=O)c2ccccc2C(F)(F)F)c1 | 7.38 | 
Cc1cccc(C(=O)Nc2cccc(NC(=O)c3ccco3)c2)c1 | 6.84 | 
Cc1cccc(C(=O)Nc2cccc(NC(=O)c3cccs3)c2)c1 | 8.52 | 
Cc1cccc(C(=O)Nc2cccc(NC(=O)c3cccc(C)c3)c2)c1 | 7.53 | 
CC(C1CC2CCC1C2)n1c(SCc2ccccc2)nnc1-c1ccco1 (configuration not stated) | 5.78 | 
CCOc1ccccc1NC(=O)c1cccc(NC(=O)C2CCCC2)c1 | 7.17 | 
CCOc1ccccc1NC(=O)c1cccc(NC(=O)c2ccc(C)cc2)c1 | 6.87 | 
O=C(Nc1cccc(NC(=O)c2cccnc2)c1)c1ccccc1 | 5.89 | 
CCOc1ccccc1NC(=O)c1cccc(NC(=O)C2CCCCC2)c1 | 7.17 | 
O=C(Nc1cccc(NC(=O)c2ccc(Cl)cc2)c1)c1ccccc1 |  | inactive
CC(C1CC2CCC1C2)n1c(-c2ccccc2F)n[nH]c1=S (configuration not stated) | 5.66 | 
COc1cccc(C(=O)Nc2cccc(NC(=O)c3ccccc3)c2)c1 | 6.67 | 
Cc1ccccc1C(=O)Nc1cccc(NC(=O)c2ccccc2)c1 | 6.98 | 
COc1ccccc1C(=O)Nc1cccc(NC(=O)c2ccccc2OC)c1 | 8.01 | 
CC(C1CC2CCC1C2)n1c(-c2ccccn2)n[nH]c1=S (configuration not stated) | 5.89 | 

Compound | pIC50 | flux ratio, lower = inhibition
Cc1cccc(-c2n[nH]c(=S)n2C(C)C2CC3CCC2C3)c1 (configuration not stated) |  | inactive
CCOc1cccc(NC(=O)c2cccc(NC(=O)C3CCCC3)c2)c1 | 6.31 | 
S=c1[nH]nc(-c2ccco2)n1C1CC2CCC1C2 (configuration not stated) | 7.43 | 
CCOc1ccccc1NC(=O)c1cccc(NC(=O)C(C)(C)C)c1 | 5.88 | 
CCOc1ccccc1NC(=O)c1cccc(NC(=O)C2CCOC2)c1 (configuration not stated) | 5.88 | 
Cc1cccc(C(=O)Nc2cccc(C(=O)Nc3ccccc3)c2)c1 | 6.07 | 
CCOc1ccccc1NC(=O)c1cccc(NC(=O)c2ccc(OC)cc2)c1 | 6.52 | 
COc1ccccc1C(=O)Nc1cccc(NC(=O)c2cccc3ccccc23)c1 | 8.52 | 
CCOc1ccccc1C(=O)Nc1cccc(NC(=O)c2cccc(C)c2)c1 | 8.13 | 
Cc1ccccc1-c1n[nH]c(=S)n1C(C)C1CC2CCC1C2 (configuration not stated) | 6.04 | 
COc1ccc(C(=O)CSc2nnc(-c3ccco3)n2C(C)C2CC3CCC2C3)cc1OC (configuration not stated) | 5.68 | 
Cc1cccc(C(=O)Nc2cccc(NC(=O)c3ccccc3C)c2)c1 | 7.04 | 
COc1ccccc1C(=O)Nc1cc(NC(=O)c2ccccc2C(C)C)ccc1F | 8.00 | 
COc1ccc(C(=O)Nc2cccc(NC(=O)c3cccc(C)c3)c2)cc1 | 5.88 | 
CC(C)n1c(-c2ccco2)n[nH]c1=S | 7.04 | 
COc1ccccc1C(=O)Nc1cccc(NC(=O)c2ccccc2)c1 | 6.65 | 
CC(C1CC2CCC1C2)n1c(-c2ccoc2)n[nH]c1=S (configuration not stated) | 6.53 | 
CCOc1ccccc1NC(=O)c1cccc(NC(=O)CC2CCCC2)c1 | 6.79 | 
Cc1cccc(C(=O)Nc2cccc(NC(=O)c3ccccc3Cl)c2)c1 | 7.64 | 
COc1ccccc1NC(=O)c1cccc(NC(=O)c2ccccc2)c1 | 7.19 | 
CCOc1ccccc1NC(=O)c1cccc(NC(=O)CC2CCCCC2)c1 | 6.66 | 
CC(C1CC2CCC1C2)n1c(-c2ccco2)nnc1C(F)(F)F (configuration not stated) | 5.93 | 
Cc1cccc(C(=O)Nc2cccc(NC(=O)c3ccccc3C(F)(F)F)c2)c1 |  | inactive

Compound | pIC50 | flux ratio, lower = inhibition
CC(c1ccco1)n1c(-c2ccoc2)n[nH]c1=S (configuration not stated) |  | inactive
COc1ccccc1-c1n[nH]c(=S)n1C(C)C1CC2CCC1C2 (configuration not stated) | 6.99 | 
Cc1cccc(C(=O)Nc2cccc(NC(=O)c3ccc(C(C)(C)C)cc3)c2)c1 | 6.73 | 
COc1ccccc1C(=O)Nc1cccc(NC(=O)c2ccccc2C(C)C)c1 | 8.15 | 
O=C(Nc1cccc(NC(=O)c2ccccc2Cl)c1)c1ccccc1 | 6.51 | 
CCOc1ccccc1NC(=O)c1cccc(NC(=O)c2cccc(C(F)(F)F)c2)c1 | 6.63 | 
CC(C1CC2CCC1C2)n1c(-c2ccccc2)n[nH]c1=S (configuration not stated) | 6.39 | 
Cc1cccc(C(=O)Nc2ccc(C(=O)Nc3ccccc3)cc2)c1 | 6.74 | 
CC(C1CC2CCC1C2)n1c(-c2ccco2)n[nH]c1=S (configuration not stated) | 6.47 | 
O=C(Nc1cccc(NC(=O)c2ccoc2)c1)c1ccccc1 | 6.10 | 
CC(C1CC2CCC1C2)n1c(-c2ccsc2)n[nH]c1=S (configuration not stated) |  | inactive
Cc1cccc(C(=O)Nc2cccc(NC(=O)c3ccc(N(C)C)cc3)c2)c1 | 6.84 | 
COc1ccccc1NC(=O)c1cccc(NC(=O)c2ccccc2OC)c1 | 8.10 | 
CC(c1cccc2ccccc12)n1c(-c2ccco2)n[nH]c1=S (configuration not stated) | 6.25 | 
COc1cccc(-c2n[nH]c(=S)n2C(C)C2CC3CCC2C3)c1OC (configuration not stated) | 7.82 | 
CC(C1CC2CCC1C2)n1c(-c2ccc(Cl)cc2)n[nH]c1=S (configuration not stated) | 6.62 | 
CC(c1ccccc1)n1c(-c2ccco2)n[nH]c1=S (configuration not stated) | 6.25 | 
Cc1cccc(C(=O)Nc2cccc(NC(=O)c3cccc(C(F)(F)F)c3)c2)c1 | 7.96 | 
CC(C)(C)c1ccc(C(=O)Nc2cccc(NC(=O)c3ccccc3)c2)cc1 |  | inactive
Cc1cccc(C(=O)Nc2cccc(NC(=O)c3ccc(Cl)cc3)c2)c1 | 6.83 | 
O=C(Nc1cccc(NC(=O)c2ccccn2)c1)c1ccccc1 | 7.07 | 
Cc1cccc(C(=O)Nc2cccc(NC(=O)C3CCCCC3)c2)c1 | 7.77 | 
COc1ccccc1C(=O)Nc1cccc(NC(=O)c2ccccc2C)c1 | 7.14 | 

Compound | pIC50 | flux ratio, lower = inhibition
CCOc1ccccc1NC(=O)c1cccc(NC(=O)c2ccc(C(F)(F)F)cc2)c1 | 6.66 | 
Cc1cccc(C(=O)Nc2cccc(NC(=O)c3ccc(C(F)(F)F)cc3)c2)c1 |  | inactive
CCOc1ccccc1NC(=O)c1cccc(NC(=O)c2cccc(OC)c2)c1 | 8.30 | 
Cc1ccc(C(=O)Nc2cccc(NC(=O)c3ccccc3)c2)cc1 |  | inactive
COc1cc(OC)cc(-c2n[nH]c(=S)n2C(C)C2CC3CCC2C3)c1 (configuration not stated) | 6.96 | 
COc1cccc(-c2n[nH]c(=S)n2C(C)C2CC3CCC2C3)c1 (configuration not stated) | 5.89 | 
CC(C1CCCCC1)n1c(-c2ccco2)n[nH]c1=S (configuration not stated) | 7.36 | 
CC(C1CC2CCC1C2)n1c(SCC#N)nnc1-c1cccs1 (configuration not stated) |  | inactive
CCOc1ccccc1NC(=O)c1cccc(NC(=O)c2ccccc2Cl)c1 | 7.08 | 
CN(C)c1ccc(C(=O)Nc2cccc(NC(=O)c3ccccc3)c2)cc1 | 6.59 | 
CSc1nnc(-c2ccco2)n1C(C)C1CC2CCC1C2 (configuration not stated) | 6.06 | 
S=c1[nH]nc(-c2ccco2)n1CC1CC2CCC1C2 (configuration not stated) | 6.04 | 
Cc1cccc(S(=O)(=O)Nc2cccc(NC(=O)c3ccccc3)c2)c1 | 5.84 | 
CCOc1ccccc1NC(=O)c1cccc(NC(=O)c2cccc(Cl)c2)c1 | 7.41 | 
CC(C)Oc1ccccc1C(=O)Nc1cccc(NC(=O)c2ccccc2OC(F)(F)F)c1 | 9.00 | 
CC(C1CC2CCC1C2)n1c(-c2ccccc2Cl)n[nH]c1=S (configuration not stated) | 5.69 | 
O=C(Nc1cccc(NC(=O)c2ccccc2C(F)(F)F)c1)c1ccccc1 | 6.89 | 
CCOc1ccccc1NC(=O)c1cccc(NC(=O)C2CC2)c1 | 5.97 | 
O=C(Nc1cccc(NC(=O)c2cccc(F)c2)c1)c1ccccc1 | 7.35 | 
O=C(Nc1cccc(NC(=O)c2ccsc2)c1)c1ccccc1 | 6.79 | 
